Reference: ChEMBL document CHEMBL2390954, “Discovery of a synthetic Aminopeptidase N inhibitor LB-4b as a potential anticancer agent” (Bioorg Med Chem Lett, 2013)
Activity calls are given as the source filed them. No cut-off for these calls is given here.

Columns and labels:
Aorta = assay: Antiangiogenic activity against Sprague-Dawley rat aortic rings assessed as inhibition of new microvessel growth at 100 ug/ml after 6 days; assay type: functional, tissue-based
In short: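 Rat aortic rings embedded on Matrigel; microvessel outgrowth from the ring scored and expressed as inhibition rate versus control; mean with SD from three independent experiments.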

ES2 [1] = assay: Antimigratory activity against human ES2 cells in transwell chamber at 100 ug/ml after 3 hrs by Crystal violet staining-based microscopy; assay type: functional, cell-based
In short: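 ES-2 cells placed in Transwell chambers with 8 µm micropore membranes, no Matrigel coating; cells crossing the membrane counted as migration rate relative to control; mean with SD from three independent experiments.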

HUVEC [2] = assay: Acute cytotoxicity against HUVEC at 100 ug/ml after 8 hrs by microscopic analysis; assay type: cell-based; conditions: human
In short: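 Acute cytotoxicity judged by microscopic inspection of treated samples during the assay period on Matrigel.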

[3] = Cytotoxicity against human ES2 cells after 24 hrs by MTT assay; assay type: functional; conditions: ES-2, 24 h
ES2 [4] = assay: Antiinvasive activity against human ES2 cells in matrigel-coated transwell chamber after 8 hrs by Crystal violet staining-based microscopy; assay type: functional, cell-based
In short: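 Invasion assessed in Matrigel-coated Transwell chambers; ES-2 cells allowed to invade the Matrigel and reach the other side of the membrane over 8 h; graded doses tested.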

HUVEC [5] = assay: Antiangiogenic activity in HUVEC assessed as inhibition of tube formation at 100 ug/ml after 8 hrs by microscopic analysis; assay type: functional, cell-based; conditions: Homo sapiens
In short: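 HUVECs plated on Matrigel to form capillary tube-like structures; tubular structure formation scored as inhibition rate versus untreated control; mean with SD from three independent experiments.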

[6] = target: 72 kDa type IV collagenase (Homo sapiens, UniProt P08253); assay: Inhibition of recombinant MMP2 (unknown origin) using […] as substrate incubated for 5 mins prior to substrate addition measured after 60 mins by UV-Vis spectrophotometry
Chain of 72 kDa type IV collagenase (P08253 whole entry): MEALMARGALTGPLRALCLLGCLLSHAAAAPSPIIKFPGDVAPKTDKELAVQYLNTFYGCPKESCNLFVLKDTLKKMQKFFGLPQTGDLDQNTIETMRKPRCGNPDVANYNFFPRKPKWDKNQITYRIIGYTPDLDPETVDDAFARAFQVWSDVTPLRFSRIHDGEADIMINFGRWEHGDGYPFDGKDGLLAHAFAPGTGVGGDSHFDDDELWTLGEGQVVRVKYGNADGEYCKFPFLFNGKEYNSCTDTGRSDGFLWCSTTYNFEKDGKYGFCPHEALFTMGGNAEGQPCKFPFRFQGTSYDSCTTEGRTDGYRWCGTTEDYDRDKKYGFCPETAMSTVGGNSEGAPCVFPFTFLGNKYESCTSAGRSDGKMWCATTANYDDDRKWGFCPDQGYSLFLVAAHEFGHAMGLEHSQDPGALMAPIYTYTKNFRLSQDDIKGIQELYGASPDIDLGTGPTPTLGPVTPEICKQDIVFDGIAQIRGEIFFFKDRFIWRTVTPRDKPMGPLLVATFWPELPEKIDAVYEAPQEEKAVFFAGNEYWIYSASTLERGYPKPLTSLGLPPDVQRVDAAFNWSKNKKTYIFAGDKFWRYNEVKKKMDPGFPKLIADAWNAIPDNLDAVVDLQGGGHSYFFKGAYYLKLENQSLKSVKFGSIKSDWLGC

Aminopeptidase N [7] = target: T1, Aminopeptidase N (Homo sapiens, UniProt P15144); assay: Ratio of betastatin IC50 to compound IC50 for APN in human ES-2 cells; assay type: cell-based
T1 sequence (P15144 whole entry): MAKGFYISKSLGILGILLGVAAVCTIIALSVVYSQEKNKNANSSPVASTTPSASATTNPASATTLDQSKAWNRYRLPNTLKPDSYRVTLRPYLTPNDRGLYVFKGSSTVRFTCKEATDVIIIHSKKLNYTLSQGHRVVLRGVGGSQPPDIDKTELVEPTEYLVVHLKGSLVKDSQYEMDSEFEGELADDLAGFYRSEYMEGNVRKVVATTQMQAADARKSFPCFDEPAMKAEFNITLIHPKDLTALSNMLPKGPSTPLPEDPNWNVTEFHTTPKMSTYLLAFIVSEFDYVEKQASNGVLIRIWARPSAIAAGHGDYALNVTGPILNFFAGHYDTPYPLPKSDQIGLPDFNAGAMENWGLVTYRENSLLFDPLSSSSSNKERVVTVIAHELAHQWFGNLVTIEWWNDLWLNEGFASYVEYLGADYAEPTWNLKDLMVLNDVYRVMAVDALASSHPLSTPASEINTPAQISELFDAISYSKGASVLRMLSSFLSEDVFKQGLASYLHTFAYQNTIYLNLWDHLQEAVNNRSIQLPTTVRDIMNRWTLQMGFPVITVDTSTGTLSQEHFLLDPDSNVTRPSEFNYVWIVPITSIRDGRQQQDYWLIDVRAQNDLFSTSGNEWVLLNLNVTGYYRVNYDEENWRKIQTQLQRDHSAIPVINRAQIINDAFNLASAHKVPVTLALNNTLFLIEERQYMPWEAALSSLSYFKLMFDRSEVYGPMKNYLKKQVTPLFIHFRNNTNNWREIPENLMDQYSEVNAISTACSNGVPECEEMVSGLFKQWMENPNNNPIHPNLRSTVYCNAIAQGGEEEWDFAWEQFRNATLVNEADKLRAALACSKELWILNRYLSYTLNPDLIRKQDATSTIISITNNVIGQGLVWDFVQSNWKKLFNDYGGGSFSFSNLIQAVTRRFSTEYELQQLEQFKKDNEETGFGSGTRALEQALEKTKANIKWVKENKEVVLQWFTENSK

Aminopeptidase N [8] = target: T2, Aminopeptidase N (Sus scrofa, UniProt P15145); assay: Inhibition of pig kidney APN using L-Leu-p-nitroanilide as substrate incubated for 5 mins prior to substrate addition measured after 30 mins by UV-Vis spectrophotometry
T2 sequence (P15145 whole entry): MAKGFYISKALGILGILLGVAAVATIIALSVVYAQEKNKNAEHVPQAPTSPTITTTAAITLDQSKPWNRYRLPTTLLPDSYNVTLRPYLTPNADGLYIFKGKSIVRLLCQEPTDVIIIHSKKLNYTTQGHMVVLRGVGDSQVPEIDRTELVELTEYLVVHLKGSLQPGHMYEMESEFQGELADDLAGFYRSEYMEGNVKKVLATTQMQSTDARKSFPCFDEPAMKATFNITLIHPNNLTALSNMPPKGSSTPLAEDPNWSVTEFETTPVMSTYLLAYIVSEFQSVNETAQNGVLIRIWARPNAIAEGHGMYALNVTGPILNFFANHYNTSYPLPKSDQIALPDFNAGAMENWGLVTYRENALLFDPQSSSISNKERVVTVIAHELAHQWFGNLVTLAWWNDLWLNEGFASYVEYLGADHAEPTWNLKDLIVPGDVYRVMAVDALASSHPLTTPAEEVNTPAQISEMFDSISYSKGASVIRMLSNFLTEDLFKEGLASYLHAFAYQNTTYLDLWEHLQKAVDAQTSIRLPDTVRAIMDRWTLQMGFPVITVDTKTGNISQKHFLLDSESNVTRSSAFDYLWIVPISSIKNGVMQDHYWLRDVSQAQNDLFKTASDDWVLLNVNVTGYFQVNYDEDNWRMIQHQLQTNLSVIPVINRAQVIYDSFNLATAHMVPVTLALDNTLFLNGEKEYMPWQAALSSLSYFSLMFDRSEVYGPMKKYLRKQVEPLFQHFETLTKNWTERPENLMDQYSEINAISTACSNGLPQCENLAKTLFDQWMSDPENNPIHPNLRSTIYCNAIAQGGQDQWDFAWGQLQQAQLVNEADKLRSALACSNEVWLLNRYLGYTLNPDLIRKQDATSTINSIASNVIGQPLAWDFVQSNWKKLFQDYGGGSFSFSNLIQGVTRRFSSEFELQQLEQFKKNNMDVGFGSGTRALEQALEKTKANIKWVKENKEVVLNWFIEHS

Aminopeptidase N [9] = target: T1, Aminopeptidase N; assay: Inhibition of APN in human ES-2 cells using L-Leu-p-nitroanilide as substrate incubated for 5 mins prior to substrate addition measured after 1 hr by UV-Vis spectrophotometry; assay type: cell-based

## CC(C)C[C@H](NC(=O)[C@@H](O)[C@H](N)Cc1ccccc1)C(=O)O [UBENIMEX]
Aorta
  Activity: Active
ES2 [1]
  Activity: inactive
HUVEC [2]
  Activity: Non-toxic
[3]
  GI50: 350 µM
ES2 [4]
  Activity: Dose-dependent effect
HUVEC [5]
  Activity: Active

## CC(C)C[C@H](NC(=O)NCc1ccccc1)C(=O)NO
Aorta
  Activity: Active
ES2 [1]
  Activity: inactive
HUVEC [2]
  Activity: Non-toxic
[6]
  IC50: > 500 µM
[3]
  GI50: > 1000 µM
ES2 [4]
  Activity: Dose-dependent effect
Aminopeptidase N [7]
  Ratio IC50: 10
HUVEC [5]
  Activity: Active
Aminopeptidase N [8]
  IC50: 0.85 µM
Aminopeptidase N [9]
  IC50: 3 µM
